Data reported in ChEMBL document CHEMBL1156851, “Practical and efficient synthesis of pyrano[3,2-c]pyridone, pyrano[4,3-b]pyran and their hybrids with nucleoside as potential antiviral and antileishmanial agents” (Bioorg Med Chem Lett, 2010).

Tests used:
Human betaherpesvirus 5 [1] = assay: Antiviral activity against Cytomegalovirus AD169 infected in HEL cells assessed as reduction of viral plaque formation; assay type: functional, organism-based; settings: Human betaherpesvirus 5, AD169, HEL
Human betaherpesvirus 5 [2] = assay: Antiviral activity against Cytomegalovirus Davis infected in HEL cells assessed as reduction of viral plaque formation; assay type: functional, organism-based; settings: Human betaherpesvirus 5, Davis
Leishmania donovani = assay: Antileishmanial activity against Leishmania donovani promastigotes; assay type: functional, organism-based
Human alphaherpesvirus 3 [3] = assay: Antiviral activity against thymidine kinase expressing Varicella Zoster Virus OKA infected in HEL cells assessed as reduction of viral plaque formation; assay type: functional, organism-based; settings: Human alphaherpesvirus 3, OKA
Human alphaherpesvirus 3 [4] = assay: Antiviral activity against thymidine kinase deficient Varicella zoster virus 07/1 infected in HEL cells assessed as reduction of viral plaque formation; assay type: functional, organism-based; settings: Human alphaherpesvirus 3, 07/1, HEL
[5] = Cytotoxicity against HEL cells assessed as microscopically detectable alteration of cell morphology; assay type: cell-based; settings: human
Procedure, shortened: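 Cells are examined under the microscope after exposure. MCC is the minimum concentration that causes a microscopically detectable change in cell morphology.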

[6] = Cytotoxicity against HEL cells assessed as reduction of cell growth; assay type: cell-based; settings: human

**Q.** For `Cc1cc2c(c(=O)o1)C(c1cn([C@H]3C[C@H](O)[C@@H](CO)O3)c(=O)[nH]c1=O)C(C#N)=C(N)O2` (stereo not given in full), which EC50 (Human betaherpesvirus 5 [1]) is on record?
**A.** 54.7 µM

**Q.** And the EC50 (Human betaherpesvirus 5 [2])?
**A.** 54.7 µM

**Q.** What about the IC50 (Leishmania donovani) of the same compound?
**A.** > 200 µM

**Q.** And the EC50 (Human alphaherpesvirus 3 [3])?
**A.** 1.8 µM

**Q.** And the EC50 (Human alphaherpesvirus 3 [4])?
**A.** 5.3 µM

**Q.** And the MCC [5]?
**A.** > 100 µM

**Q.** And the CC50 [6]?
**A.** 3.3 µM

**Q.** With `CC(=O)OC[C@H]1O[C@@H](n2cc(C3C(C#N)=C(N)Oc4cc(C)oc(=O)c43)c(=O)[nH]c2=O)C[C@@H]1OC(C)=O` (stereo not given in full) as the compound, how does the EC50 (Human betaherpesvirus 5 [1]) read?
**A.** > 100 µM

**Q.** And the EC50 (Human betaherpesvirus 5 [2])?
**A.** > 100 µM

**Q.** And the IC50 (Leishmania donovani)?
**A.** > 200 µM

**Q.** What about the EC50 (Human alphaherpesvirus 3 [3]) of the same compound?
**A.** 48.1 µM

**Q.** What about the EC50 (Human alphaherpesvirus 3 [4]) of the same compound?
**A.** > 100 µM

**Q.** And the MCC [5]?
**A.** > 100 µM

**Q.** What about the CC50 [6] of the same compound?
**A.** 8.9 µM

**Q.** For `Nc1ccn(C[C@@H](CO)OCP(=O)(O)O)c(=O)n1` [CIDOFOVIR], which EC50 (Human betaherpesvirus 5 [2]) is on record?
**A.** 0.9 µM

**Q.** What about the MCC [5] of the same compound?
**A.** > 1270 µM

**Q.** And the CC50 [6]?
**A.** 175 µM

**Q.** With `Cc1cc(O)c(C(c2cn([C@H]3C[C@H](O)[C@@H](CO)O3)c(=O)[nH]c2=O)c2c(O)cc(C)oc2=O)c(=O)o1` as the compound, how does the EC50 (Human betaherpesvirus 5 [1]) read?
**A.** 20 µM

**Q.** What about the EC50 (Human betaherpesvirus 5 [2]) of the same compound?
**A.** 20 µM

**Q.** What about the IC50 (Leishmania donovani) of the same compound?
**A.** > 200 µM

**Q.** And the EC50 (Human alphaherpesvirus 3 [3])?
**A.** 0.6 µM

**Q.** And the EC50 (Human alphaherpesvirus 3 [4])?
**A.** 2.62 µM

**Q.** What about the MCC [5] of the same compound?
**A.** > 100 µM

**Q.** What about the CC50 [6] of the same compound?
**A.** 1.8 µM

**Q.** For `CCn1c(C)cc2c(c1=O)C(c1cn([C@H]3C[C@H](OC(C)=O)[C@@H](COC(C)=O)O3)c(=O)[nH]c1=O)C(C#N)=C(N)O2` (stereo not given in full), which EC50 (Human betaherpesvirus 5 [1]) is on record?
**A.** > 100 µM

**Q.** And the EC50 (Human betaherpesvirus 5 [2])?
**A.** > 100 µM

**Q.** And the IC50 (Leishmania donovani)?
**A.** > 200 µM

**Q.** What about the EC50 (Human alphaherpesvirus 3 [3]) of the same compound?
**A.** > 100 µM

**Q.** What about the EC50 (Human alphaherpesvirus 3 [4]) of the same compound?
**A.** > 100 µM

**Q.** What about the MCC [5] of the same compound?
**A.** > 100 µM

**Q.** What about the CC50 [6] of the same compound?
**A.** > 100 µM

**Q.** For `Cc1cc(O)c(C(c2cn([C@H]3C[C@H](O)[C@@H](CO)O3)c(=O)[nH]c2=O)c2c(O)cc(C)[nH]c2=O)c(=O)[nH]1`, which EC50 (Human betaherpesvirus 5 [1]) is on record?
**A.** 44.7 µM

**Q.** What about the EC50 (Human betaherpesvirus 5 [2]) of the same compound?
**A.** > 100 µM

**Q.** And the IC50 (Leishmania donovani)?
**A.** 43.5 µM

**Q.** What about the EC50 (Human alphaherpesvirus 3 [3]) of the same compound?
**A.** 0.32 µM

**Q.** And the EC50 (Human alphaherpesvirus 3 [4])?
**A.** 1.66 µM

**Q.** And the MCC [5]?
**A.** > 100 µM

**Q.** What about the CC50 [6] of the same compound?
**A.** 2.1 µM

**Q.** With `CC(=O)OC[C@H]1O[C@@H](n2cc(C(c3c(O)cc(C)oc3=O)c3c(O)cc(C)oc3=O)c(=O)[nH]c2=O)C[C@@H]1OC(C)=O` as the compound, how does the EC50 (Human betaherpesvirus 5 [1]) read?
**A.** > 100 µM

**Q.** And the EC50 (Human betaherpesvirus 5 [2])?
**A.** > 100 µM

**Q.** And the IC50 (Leishmania donovani)?
**A.** > 200 µM

**Q.** What about the EC50 (Human alphaherpesvirus 3 [3]) of the same compound?
**A.** 40.2 µM

**Q.** And the EC50 (Human alphaherpesvirus 3 [4])?
**A.** 48.6 µM

**Q.** What about the MCC [5] of the same compound?
**A.** > 100 µM

**Q.** And the CC50 [6]?
**A.** 3.8 µM

**Q.** Which IC50 (Leishmania donovani) does the source give for `N=C(N)c1ccc(OCCCCCOc2ccc(C(=N)N)cc2)cc1` [PENTAMIDINE] here?
**A.** 6.5 µM

**Q.** Which EC50 (Human betaherpesvirus 5 [1]) does the source give for `CC(=O)OC[C@H]1O[C@@H](n2cc(C3C(C#N)=C(N)Oc4cc(C)[nH]c(=O)c43)c(=O)[nH]c2=O)C[C@@H]1OC(C)=O` (stereo not given in full) here?
**A.** > 100 µM

**Q.** And the EC50 (Human betaherpesvirus 5 [2])?
**A.** > 100 µM

**Q.** And the IC50 (Leishmania donovani)?
**A.** 140 µM

**Q.** What about the EC50 (Human alphaherpesvirus 3 [3]) of the same compound?
**A.** 100 µM

**Q.** What about the EC50 (Human alphaherpesvirus 3 [4]) of the same compound?
**A.** > 100 µM

**Q.** And the MCC [5]?
**A.** > 100 µM

**Q.** What about the CC50 [6] of the same compound?
**A.** > 100 µM

**Q.** For `CC(=O)OC[C@H]1O[C@@H](n2cc(C3C(C#N)=C(N)Oc4cc(C)n(C)c(=O)c43)c(=O)[nH]c2=O)C[C@@H]1OC(C)=O` (stereo not given in full), which EC50 (Human betaherpesvirus 5 [1]) is on record?
**A.** > 100 µM

**Q.** What about the EC50 (Human betaherpesvirus 5 [2]) of the same compound?
**A.** > 100 µM

**Q.** What about the IC50 (Leishmania donovani) of the same compound?
**A.** > 200 µM

**Q.** What about the EC50 (Human alphaherpesvirus 3 [3]) of the same compound?
**A.** > 100 µM

**Q.** And the EC50 (Human alphaherpesvirus 3 [4])?
**A.** > 100 µM

**Q.** What about the MCC [5] of the same compound?
**A.** > 100 µM

**Q.** And the CC50 [6]?
**A.** > 100 µM

**Q.** Which EC50 (Human betaherpesvirus 5 [1]) does the source give for `CC(=O)OC[C@H]1O[C@@H](n2cc(C(c3c(O)cc(C)[nH]c3=O)c3c(O)cc(C)[nH]c3=O)c(=O)[nH]c2=O)C[C@@H]1OC(C)=O` here?
**A.** > 100 µM

**Q.** And the EC50 (Human betaherpesvirus 5 [2])?
**A.** > 100 µM

**Q.** What about the IC50 (Leishmania donovani) of the same compound?
**A.** > 200 µM

**Q.** What about the EC50 (Human alphaherpesvirus 3 [3]) of the same compound?
**A.** > 100 µM

**Q.** What about the EC50 (Human alphaherpesvirus 3 [4]) of the same compound?
**A.** > 100 µM

**Q.** And the MCC [5]?
**A.** > 100 µM

**Q.** What about the CC50 [6] of the same compound?
**A.** 36.9 µM

**Q.** Which EC50 (Human betaherpesvirus 5 [1]) does the source give for `Cc1cc2c(c(=O)[nH]1)C(c1cn([C@H]3C[C@H](O)[C@@H](CO)O3)c(=O)[nH]c1=O)C(C#N)=C(N)O2` (stereo not given in full) here?
**A.** > 100 µM

**Q.** What about the EC50 (Human betaherpesvirus 5 [2]) of the same compound?
**A.** > 100 µM

**Q.** What about the IC50 (Leishmania donovani) of the same compound?
**A.** 10.6 µM

**Q.** And the EC50 (Human alphaherpesvirus 3 [3])?
**A.** 55.7 µM

**Q.** And the EC50 (Human alphaherpesvirus 3 [4])?
**A.** > 100 µM

**Q.** What about the MCC [5] of the same compound?
**A.** > 100 µM

**Q.** What about the CC50 [6] of the same compound?
**A.** > 100 µM

**Q.** For `Cc1cc(O)c(C(c2cn([C@H]3C[C@H](O)[C@@H](CO)O3)c(=O)[nH]c2=O)c2c(O)cc(C)n(C)c2=O)c(=O)n1C`, which EC50 (Human betaherpesvirus 5 [1]) is on record?
**A.** 54.7 µM

**Q.** What about the EC50 (Human betaherpesvirus 5 [2]) of the same compound?
**A.** > 100 µM

**Q.** What about the IC50 (Leishmania donovani) of the same compound?
**A.** > 200 µM

**Q.** What about the EC50 (Human alphaherpesvirus 3 [3]) of the same compound?
**A.** 2.2 µM

**Q.** And the EC50 (Human alphaherpesvirus 3 [4])?
**A.** 16.7 µM

**Q.** What about the MCC [5] of the same compound?
**A.** > 100 µM

**Q.** And the CC50 [6]?
**A.** 7.7 µM

**Q.** With `CCn1c(C)cc2c(c1=O)C(c1cn([C@H]3C[C@H](O)[C@@H](CO)O3)c(=O)[nH]c1=O)C(C#N)=C(N)O2` (stereo not given in full) as the compound, how does the EC50 (Human betaherpesvirus 5 [1]) read?
**A.** > 100 µM

**Q.** And the EC50 (Human betaherpesvirus 5 [2])?
**A.** > 100 µM

**Q.** And the IC50 (Leishmania donovani)?
**A.** > 200 µM

**Q.** And the EC50 (Human alphaherpesvirus 3 [3])?
**A.** 71.2 µM

**Q.** And the EC50 (Human alphaherpesvirus 3 [4])?
**A.** > 100 µM

**Q.** What about the MCC [5] of the same compound?
**A.** > 100 µM

**Q.** What about the CC50 [6] of the same compound?
**A.** > 100 µM

**Q.** For `Nc1nc2c(ncn2COCCO)c(=O)[nH]1` [ACYCLOVIR], which EC50 (Human alphaherpesvirus 3 [3]) is on record?
**A.** 0.84 µM

**Q.** What about the MCC [5] of the same compound?
**A.** > 1780 µM

**Q.** And the CC50 [6]?
**A.** 1780 µM

**Q.** With `CC(=O)OC[C@H]1O[C@@H](n2cc(C(c3c(O)cc(C)n(C)c3=O)c3c(O)cc(C)n(C)c3=O)c(=O)[nH]c2=O)C[C@@H]1OC(C)=O` as the compound, how does the EC50 (Human betaherpesvirus 5 [1]) read?
**A.** > 100 µM

**Q.** And the EC50 (Human betaherpesvirus 5 [2])?
**A.** > 100 µM

**Q.** What about the IC50 (Leishmania donovani) of the same compound?
**A.** > 200 µM

**Q.** What about the EC50 (Human alphaherpesvirus 3 [3]) of the same compound?
**A.** 47.8 µM

**Q.** What about the EC50 (Human alphaherpesvirus 3 [4]) of the same compound?
**A.** > 100 µM

**Q.** And the MCC [5]?
**A.** > 100 µM

**Q.** And the CC50 [6]?
**A.** 20 µM

**Q.** With `Cc1cc2c(c(=O)n1C)C(c1cn([C@H]3C[C@H](O)[C@@H](CO)O3)c(=O)[nH]c1=O)C(C#N)=C(N)O2` (stereo not given in full) as the compound, how does the EC50 (Human betaherpesvirus 5 [1]) read?
**A.** > 100 µM

**Q.** And the EC50 (Human betaherpesvirus 5 [2])?
**A.** > 100 µM

**Q.** And the IC50 (Leishmania donovani)?
**A.** > 200 µM

**Q.** What about the EC50 (Human alphaherpesvirus 3 [3]) of the same compound?
**A.** 74.6 µM

**Q.** And the EC50 (Human alphaherpesvirus 3 [4])?
**A.** > 100 µM

**Q.** What about the MCC [5] of the same compound?
**A.** > 100 µM

**Q.** What about the CC50 [6] of the same compound?
**A.** > 100 µM
